In ChEMBL document CHEMBL1122520, “Potential antitumor agents. 43. Synthesis and biological activity of dibasic 9-aminoacridine-4-carboxamides, a new class of antitumor agent” (J Med Chem, 1984):

How the values were obtained:
[1] = Lipophilicity (Rm) (RP-TLC); type: physicochemical
Mus musculus [2] = species on record: Mus musculus; experiment: Number of mice survived indefinitely out a group of 6; type: functional
HCT-8 = experiment: Concentration required for 50% reduction of counted HCT-8 cells upon exposure for a period of 70h; type: functional; settings: Homo sapiens, HCT-8, 70 h; read-out: ID50 (the source's name)
How it was run: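 HCT-8 human colon adenocarcinoma cells grown in Alpha MEM with glutamine for 2 days before drug addition. Drug exposure for 70 h per table footnote, with 4-day incubation stated in methods. Trypsinized cells counted electronically. ID50 = nM concentration reducing counted cells to 50% of controls.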

Mus musculus [3] = species on record: Mus musculus; experiment: Percentage increase in lifespan of treated animals over that of animals injected with tumor (10e6 P388 leukemia cells), at the optimal dose of 8.9 mg/(kg day); type: functional
[4] = Logarithmic association constant determined by ethidium displacement from DNA co-polymers (adenine & thymine)
How it was run: (§1)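 Binding constants derived from ethidium displacement from synthetic DNA copolymers, assuming competitive binding.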

L1210 = experiment: Concentration required for 50% reduction of counted L1210 cells upon exposure for a period of 70h; type: functional; settings: Mus musculus, L1210, 70 h; read-out: ID50 (the source's name)
How it was run: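 L1210 leukemia cells cultured with drug for 70 h, then counted. ID50 taken as the nanomolar concentration reducing cell count to 50% of untreated controls.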

[5] = Logarithmic association constant determined by ethidium displacement from DNA co-polymers (G + C); how it was run: as §1
[6] = pKa value for the side-chain cationic center; type: physicochemical
Mus musculus [7] = species on record: Mus musculus; experiment: Percentage increase in lifespan of treated animals over that of animals injected with tumor (10e6 P388 leukemia cells), at the optimal dose of 250 mg/(kg day); g=No activity (ILS < 20%)
Mus musculus [8] = species on record: Mus musculus; experiment: Percentage increase in lifespan of treated animals over that of animals injected with tumor (10e6 P388 leukemia cells), at the optimal dose of 20 mg/(kg day); type: functional
Mus musculus [9] = species on record: Mus musculus; experiment: Percentage increase in lifespan of treated animals over that of animals injected with tumor (10e6 P388 leukemia cells), at the optimal dose of 8.9 mg/(kg day); g=No activity (ILS < 20%); type: functional, organism-based
Mus musculus [10] = experiment: Percentage increase in lifespan of treated animals over that of animals injected with tumor (10e6 P388 leukemia cells), at the optimal dose of 50 mg/kg day); g=No activity (ILS < 20%); type: functional, organism-based; parameters: dose 50 mg/kg
Mus musculus [11] = species on record: Mus musculus; experiment: Percentage increase in lifespan of treated animals over that of animals injected with tumor (10e6 P388 leukemia cells), at the optimal dose of 13.3 mg/(kg day); type: functional
Mus musculus [12] = species on record: Mus musculus; experiment: Percentage increase in lifespan of treated animals over that of animals injected with tumor (10e6 P388 leukemia cells), at the optimal dose of 2.6 mg/(kg day); type: functional
Mus musculus [13] = species on record: Mus musculus; experiment: Percentage increase in lifespan of treated animals over that of animals injected with tumor (10e6 P388 leukemia cells), at the optimal dose of 30 mg/(kg day); g=No activity (ILS < 20%); type: functional, organism-based
Mus musculus [14] = species on record: Mus musculus; experiment: Percentage increase in lifespan of treated animals over that of animals injected with tumor (10e6 P388 leukemia cells), at the optimal dose of 40 mg/(kg day); g=No activity (ILS < 20%); type: functional, organism-based
Mus musculus [15] = species on record: Mus musculus; experiment: Percentage increase in lifespan of treated animals over that of animals injected with tumor (10e6 P388 leukemia cells), at the optimal dose of 5.9 mg/(kg day); type: functional
Mus musculus [16] = species on record: Mus musculus; experiment: Percentage increase in lifespan of treated animals over that of animals injected with tumor (10e6 P388 leukemia cells), at the optimal dose of 30 mg/(kg day); type: functional

SMILES | Rm [1] | IC50 (HCT-8) [nM] | Log K [4] | IC50 (L1210) [nM] | Log K [5] | other results
CN(C)CCNC(=O)c1cccc2c(N)c3ccccc3nc12 | -1.11 | 55 | – | – | – | Survivors (Mus musculus [2]): 1
CCNc1c2ccccc2nc2c(C(=O)NCCN(C)C)cccc12 | -0.88 | 188 | 7.14 | 94 | 7.69 | ILS (Mus musculus [3]): 30%
CN(C)CCNC(=O)c1ccc2nc3ccccc3c(N)c2c1 | -1 | > 5000 | 7.08 | > 2000 | 7.55 | pKa [6]: 8.6; ILS (Mus musculus [7]): No activity (ILS <20%)
CN1CCN(C(=O)c2cccc3c(N)c4ccccc4nc23)CC1 | -1.29 | > 1500 | 6.58 | > 2000 | 6.45 | –
CCCCNc1c2ccccc2nc2c(C(=O)NCCN(C)C)cccc12 | -0.34 | 150 | 7.1 | 41 | 7.69 | ILS (Mus musculus [8]): 70%
CN(C)CCNC(=O)c1cccc2c(NCCN(C)C)c3ccccc3nc12 | -1.72 | 1300 | 7.83 | 460 | 8.2 | ILS (Mus musculus [9]): No activity (ILS <20%)
Nc1c2ccccc2nc2c(C(=O)NCCNCCO)cccc12 | -1.06 | 1600 | 7.34 | 77 | 7.73 | ILS (Mus musculus [8]): 73%; pKa [6]: 8.5
NCCNC(=O)c1cccc2c(N)c3ccccc3nc12 | -1.18 | 1500 | 7.36 | 414 | 7.67 | ILS (Mus musculus [8]): 71%; pKa [6]: 9.1
CN(C)CCCCCCNC(=O)c1cccc2c(N)c3ccccc3nc12 | -0.58 | 1750 | 7.41 | 1540 | 7.4 | –
CN(C)CCCNC(=O)c1cccc2c(N)c3ccccc3nc12 | -0.93 | 520 | 7.51 | 157 | 7.6 | ILS (Mus musculus [10]): No activity (ILS <20%)
CN(C)CCCCNC(=O)c1cccc2c(N)c3ccccc3nc12 | -0.89 | 1000 | 7.49 | 430 | 7.43 | –
CCCCCNc1c2ccccc2nc2c(C(=O)NCCN(C)C)cccc12 | -0.23 | 160 | 6.91 | 43 | 7.58 | ILS (Mus musculus [11]): 64%
CCCNc1c2ccccc2nc2c(C(=O)NCCN(C)C)cccc12 | -0.57 | 203 | 7.23 | 46 | 7.79 | ILS (Mus musculus [11]): 64%
Nc1c2ccccc2nc2c(C(=O)NCCN3CCCCC3)cccc12 | -0.7 | 380 | 7.12 | 102 | 7.1 | pKa [6]: 8.9; ILS (Mus musculus [12]): 33%
CN(C)CCCCCNC(=O)c1cccc2c(N)c3ccccc3nc12 | -0.73 | 1800 | 7.45 | 1370 | 7.45 | –
Nc1c2ccccc2nc2c(C(=O)NCCN3CCOCC3)cccc12 | -1 | 2000 | 7.29 | 1020 | 7.58 | pKa [6]: 6.7; ILS (Mus musculus [13]): No activity (ILS <20%)
Nc1c2ccccc2nc2c(C(=O)NCCc3ccccn3)cccc12 | -0.57 | 3200 | 6.94 | 1900 | 7.03 | pKa [6]: 5.9; ILS (Mus musculus [14]): No activity (ILS <20%)
CCN(CC)CCNC(=O)c1cccc2c(N)c3ccccc3nc12 | -0.67 | 83 | 7.26 | 5.5 | 7.59 | ILS (Mus musculus [15]): 70%; pKa [6]: 9.2
CN(C)CCCCCCCNC(=O)c1cccc2c(N)c3ccccc3nc12 | -0.44 | 2000 | 7.43 | 1180 | 7.3 | –
CN(C)CCNC(=O)c1cccc2c(NCCO)c3ccccc3nc12 | -1.19 | 540 | 6.82 | 484 | 7.61 | ILS (Mus musculus [9]): No activity (ILS <20%)
CNc1c2ccccc2nc2c(C(=O)NCCN(C)C)cccc12 | -1.11 | 125 | 7.17 | 15 | 7.65 | –
COCCNc1c2ccccc2nc2c(C(=O)NCCN(C)C)cccc12 | -0.76 | 400 | 6.73 | 85 | 7.35 | ILS (Mus musculus [11]): 47%
CN(C)CCNC(=O)c1ccc2c(N)c3ccccc3nc2c1 | -1.06 | > 5000 | 7.18 | > 2000 | 7.66 | –
CCCCCCNc1c2ccccc2nc2c(C(=O)NCCN(C)C)cccc12 | -0.04 | 210 | 7 | 65 | 7.79 | ILS (Mus musculus [16]): 88%
